For test [1], the species on record is Rattus norvegicus. Briefly: Selectivity ratio of Ki for alpha1A adrenoceptor in Wistar rat vas deferens to Ki for Alpha-1D adrenoceptor in Wistar rat thoracic aorta. The class given is tissue-based.
The species named for test [2] is Rattus norvegicus. Briefly: Selectivity ratio of Ki for alpha1A adrenoceptor in Wistar rat vas deferens to EC50 for Alpha-1D adrenoceptor in Wistar rat thoracic aorta. The class given is tissue-based.
For test [3], the species on record is Rattus norvegicus. Briefly: Selectivity ratio of EC50 for alpha1A adrenoceptor in Wistar rat vas deferens to Ki for Alpha-1B adrenoceptor in Wistar rat spleen. The class given is tissue-based.
The target of test [4] is T1, Alpha-1A adrenergic receptor (Homo sapiens, UniProt P35348).
T1 sequence (P35348 whole entry): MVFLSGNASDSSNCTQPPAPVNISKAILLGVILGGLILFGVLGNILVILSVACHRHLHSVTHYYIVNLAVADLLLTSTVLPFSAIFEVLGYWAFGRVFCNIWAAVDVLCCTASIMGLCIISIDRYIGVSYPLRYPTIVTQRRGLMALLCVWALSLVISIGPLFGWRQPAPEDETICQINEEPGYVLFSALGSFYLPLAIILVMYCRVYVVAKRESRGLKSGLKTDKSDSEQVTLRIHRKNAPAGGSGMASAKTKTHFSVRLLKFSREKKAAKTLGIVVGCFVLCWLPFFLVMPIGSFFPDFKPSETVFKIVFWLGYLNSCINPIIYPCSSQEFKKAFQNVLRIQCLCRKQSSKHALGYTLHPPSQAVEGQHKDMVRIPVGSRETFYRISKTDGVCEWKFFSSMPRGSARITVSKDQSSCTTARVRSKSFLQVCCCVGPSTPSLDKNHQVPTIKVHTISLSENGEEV
Briefly: Displacement of [3H]prazosin from human alpha1A adrenoceptor expressed in CHO cells. The class given is cell-based. A digest of the protocol: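 Membranes ([…], as printed) from CHO cells stably expressing the cloned human α1a subtype were incubated with 0.1–0.4 nM [³H]prazosin and competitor (1 pM up to the top concentration) in 50 mM Tris-HCl, pH 7.4, for 30 min at 25 °C. Non-specific binding was defined with phentolamine, and incubations ended by rapid filtration. IC50 was converted to Ki by Cheng–Prusoff. Reported as pKi from 2–3 triplicate experiments.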

Test [5] is filed under the species Rattus norvegicus. Briefly: Selectivity ratio of EC50 for alpha1A adrenoceptor in Wistar rat vas deferens to EC50 for Alpha-1B adrenoceptor in Wistar rat spleen. The class given is tissue-based.
Test [6] can be described thus: Selectivity ratio of Ki for human alpha1A adrenoceptor to Ki for human Alpha-1B adrenoceptor. A digest of the protocol:
(§1)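 Subtype selectivity is the antilog of the difference between pKi values, from [³H]prazosin displacement (0.1–0.4 nM, 30 min, 25 °C, pH 7.4) at cloned human α1a, α1b and α1d receptors in CHO membranes. Ki values came from IC50 via Cheng–Prusoff.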

The target in test [7] is T2, Alpha-1A adrenergic receptor (Rattus norvegicus, UniProt P43140).
T2 sequence (P43140 whole entry): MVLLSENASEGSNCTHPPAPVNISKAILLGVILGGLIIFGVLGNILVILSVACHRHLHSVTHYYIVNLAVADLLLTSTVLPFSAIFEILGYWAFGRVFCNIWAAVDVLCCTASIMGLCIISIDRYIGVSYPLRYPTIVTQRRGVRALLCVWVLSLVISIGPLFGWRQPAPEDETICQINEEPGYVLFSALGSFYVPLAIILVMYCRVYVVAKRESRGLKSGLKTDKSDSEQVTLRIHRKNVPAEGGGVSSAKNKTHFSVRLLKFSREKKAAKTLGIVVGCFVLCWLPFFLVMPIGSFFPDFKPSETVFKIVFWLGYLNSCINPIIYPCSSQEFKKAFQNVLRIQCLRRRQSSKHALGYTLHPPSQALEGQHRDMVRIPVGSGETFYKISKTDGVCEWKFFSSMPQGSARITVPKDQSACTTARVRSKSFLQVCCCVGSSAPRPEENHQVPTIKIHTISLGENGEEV
Briefly: Antagonist activity at alpha1A adrenoceptor in Wistar rat vas deferens assessed as noradrenaline induced contractions after 30 mins. The settings on record: read-out: pA2 (converted). The class given is functional, tissue-based. Summed up:
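Prostatic portions (2 cm) of vas deferens from male Wistar rats (275–300 g) were held under 0.35 g tension in Tyrode solution at 37 °C with cocaine present. Tissues were equilibrated 45 min, primed twice with noradrenaline, then given a cumulative isotonic noradrenaline curve.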

Test [8] deals with T3, Alpha-1B adrenergic receptor (Rattus norvegicus) (UniProt P15823).
T3 sequence (whole entry): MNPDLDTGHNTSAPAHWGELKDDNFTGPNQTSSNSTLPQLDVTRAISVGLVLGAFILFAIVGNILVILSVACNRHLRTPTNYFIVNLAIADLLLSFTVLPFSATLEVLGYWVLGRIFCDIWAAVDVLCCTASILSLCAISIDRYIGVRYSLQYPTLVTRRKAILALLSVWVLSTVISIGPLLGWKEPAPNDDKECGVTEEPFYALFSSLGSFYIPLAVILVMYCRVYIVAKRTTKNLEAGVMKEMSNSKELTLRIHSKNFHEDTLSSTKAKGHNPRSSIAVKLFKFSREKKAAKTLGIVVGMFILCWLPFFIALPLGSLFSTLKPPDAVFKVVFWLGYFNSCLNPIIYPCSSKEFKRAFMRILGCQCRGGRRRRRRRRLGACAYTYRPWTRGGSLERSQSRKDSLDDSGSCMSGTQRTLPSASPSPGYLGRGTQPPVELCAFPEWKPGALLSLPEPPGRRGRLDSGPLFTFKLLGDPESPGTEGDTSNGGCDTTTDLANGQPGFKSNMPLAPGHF
Briefly: Antagonist activity at Alpha-1B adrenoceptor in Wistar rat spleen assessed as phenylephrine induced contractions after 30 mins. The class given is functional, tissue-based. Summed up:
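Spleen strips from male Wistar rats (275–300 g) were set up in a 20 mL bath of physiological salt solution (pH 7.4, 37 °C, 95% O2/5% CO2) under 1 g tension and equilibrated 2 h. Two cumulative phenylephrine curves were run, each followed by 30 min washing, then 30 min incubation with vehicle or antagonist before a third curve. Values are Schild pA2, or pKB where slopes were nonparallel; 4–6 experiments.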

The species entered for test [9] is Rattus norvegicus. Briefly: Selectivity ratio of EC50 for alpha1D adrenoceptor in Wistar rat thoracic aorta to EC50 for Alpha-1B adrenoceptor in Wistar rat spleen. The class given is tissue-based.
Test [10] is described as follows: Selectivity ratio of Ki for human alpha1A adrenoceptor to Ki for human Alpha-1D adrenoceptor. A digest of the protocol:
as §1

Test [11] is filed under the species Rattus norvegicus. Briefly: Selectivity ratio of Ki for alpha1D adrenoceptor in Wistar rat thoracic aorta to Ki for Alpha-1B adrenoceptor in Wistar rat spleen. The class given is tissue-based.
For test [12], the species on record is Rattus norvegicus. Briefly: Selectivity ratio of Ki for alpha1A adrenoceptor in Wistar rat vas deferens to Ki for Alpha-1B adrenoceptor in Wistar rat spleen. The class given is tissue-based.

Molecules are shown by their SMILES.

Experimental findings from ChEMBL document CHEMBL1629492 (Eur J Med Chem, 2010) are described below.

With `COc1ccc(C[C@@H](C)NC[C@@H]2Oc3ccccc3O[C@@H]2C)cc1S(N)(=O)=O`, the Selectivity ratio in the test listed under Rattus norvegicus [1] turned out to be 1; in the test filed under Rattus norvegicus [2] it was 1; in the test filed under Rattus norvegicus [3], 1; in the test listed under Rattus norvegicus [5] it was 1; in the test listed under Rattus norvegicus [9], 0.8; in the test filed under Rattus norvegicus [11], 0.8. In the test listed under Rattus norvegicus [12], the Selectivity ratio was 1. For the same molecule, the Ki in [4] is 11.5 nM. The Ki ratio in test [6] stood at 3; in test [10] it was 1. In test [7], the Kb was 16.2 nM. In addition, the negative logarithm of the Kb (pKb) in [8] was determined as 7.76.
With `COc1ccc(C[C@@H](C)NCCOc2ccccc2OCc2ccccc2)cc1S(N)(=O)=O`, the Selectivity ratio in the test filed under Rattus norvegicus [1] was 3; in the test filed under Rattus norvegicus [2], 3; in the test filed under Rattus norvegicus [3], 12; in the test listed under Rattus norvegicus [5] it was 12; in the test filed under Rattus norvegicus [9] it was 4; in the test listed under Rattus norvegicus [11] it was 4. In addition, in the test listed under Rattus norvegicus [12], the Selectivity ratio came out at 12. Further, the Ki in test [4] was 0.347 nM. In addition, the Ki ratio is recorded as 6 in [6] and 0.9 in [10]. Besides, the pKb in [8] came out at 8.57.
As for `COc1ccc(C[C@@H](C)NCCOc2ccccc2OC(C)C)cc1S(N)(=O)=O`, the Selectivity ratio in the test listed under Rattus norvegicus [1] was found to be 2; in the test listed under Rattus norvegicus [2], 2; in the test filed under Rattus norvegicus [3] it was 7; in the test filed under Rattus norvegicus [5] it was 7; in the test filed under Rattus norvegicus [9] it was 3; in the test filed under Rattus norvegicus [11] it was 3. Moreover, the Selectivity ratio in the test filed under Rattus norvegicus [12] stood at 7. In test [4], this molecule had a Ki of 0.339 nM. The results for the Ki ratio in [6] and in test [10] were 5 and 0.7, respectively. The negative-log Kb (pKb) in test [8] came out at 8.81.
Regarding `COc1ccc(C[C@@H](C)NCCOc2ccccc2OCC(F)(F)F)cc1S(N)(=O)=O`, the Selectivity ratio in the test filed under Rattus norvegicus [1] came out at 4; in the test listed under Rattus norvegicus [2] it was 4; in the test listed under Rattus norvegicus [3], 4; in the test filed under Rattus norvegicus [5] it was 4; in the test listed under Rattus norvegicus [9], 1; in the test listed under Rattus norvegicus [11] it was 1. Also, the Selectivity ratio in the test filed under Rattus norvegicus [12] turned out to be 4. Besides, the affinity in test [4] corresponds to a Ki of 0.603 nM. The Ki ratio in test [6] is reported as 9; in [10], 2. Besides, the Kb in [7] was 0.263 nM.
In the case of `COc1ccc(C[C@@H](C)NC[C@H]2Oc3ccccc3O[C@H]2C)cc1S(N)(=O)=O`, the Selectivity ratio amounted to 2 in the test listed under Rattus norvegicus [1]; 2 in the test filed under Rattus norvegicus [2]; 1 in the test filed under Rattus norvegicus [3]; 1 in the test listed under Rattus norvegicus [5]; 0.5 in the test listed under Rattus norvegicus [9]; 0.5 in the test listed under Rattus norvegicus [11]. Also, in the test filed under Rattus norvegicus [12], the Selectivity ratio is 1. Affinity in [4] was put at a Ki of 19.1 nM. Also, the Ki ratio in test [6] came to 4; in test [10], 0.9. Moreover, the Kb in test [7] was 30.2 nM.

One may read the Ki as the equilibrium dissociation constant of an inhibitor or competing ligand from its target. A low value points to higher affinity. In general, pKb refers to −log10 of the Kb, conventionally taken in molar units.
